Assay results taken from ChEMBL document CHEMBL4699451, “Discovery of BIIB068: A Selective, Potent, Reversible Bruton's Tyrosine Kinase Inhibitor as an Orally Efficacious Agent for Autoimmune Diseases” (J Med Chem, 2020).
Converted amounts (≈) assume the structure as drawn.

Tests used:
[1] = AUC in cynomolgus monkey at 5 mg/kg, po; assay type: ADME, organism-based, Macaca fascicularis; set-up: dose 5 mg/kg; conditions: in vivo
[2] = Toxicity in Sprague-Dawley rat assessed as change in body weight measured up to 13 weeks; conditions: in vivo, 2184 h
Method in brief: (§1)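 GLP toxicity studies lasting up to 13 weeks, run in Sprague-Dawley rats and cynomolgus monkeys.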

Cytochrome P450 1A2 [3] = target: T1, Cytochrome P450 1A2 (Homo sapiens, UniProt P05177); experiment: Induction of CYP1A2 in human hepatocytes up to 50 uM; assay type: ADME, cell-based, Hepatocyte
T1 sequence (P05177 whole entry): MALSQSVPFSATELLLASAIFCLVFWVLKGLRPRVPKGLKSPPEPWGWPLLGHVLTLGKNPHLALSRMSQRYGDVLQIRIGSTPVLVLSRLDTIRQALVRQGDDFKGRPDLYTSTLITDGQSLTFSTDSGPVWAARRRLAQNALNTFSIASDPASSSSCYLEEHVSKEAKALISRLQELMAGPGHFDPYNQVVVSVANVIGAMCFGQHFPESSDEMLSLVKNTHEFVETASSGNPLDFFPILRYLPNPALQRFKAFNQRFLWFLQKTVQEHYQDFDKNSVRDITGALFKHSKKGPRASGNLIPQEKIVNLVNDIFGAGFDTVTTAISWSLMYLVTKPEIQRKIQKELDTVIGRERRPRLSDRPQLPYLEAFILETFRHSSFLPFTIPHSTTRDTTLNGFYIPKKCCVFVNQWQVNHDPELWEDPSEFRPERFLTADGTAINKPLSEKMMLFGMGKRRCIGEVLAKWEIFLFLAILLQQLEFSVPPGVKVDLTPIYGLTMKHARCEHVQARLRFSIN
Method in brief: (§2)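 Sandwich-cultured human hepatocytes exposed at concentrations up to 50 μM; induction of CYP1A2, 2B6 and 3A4 assessed.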

Cytochrome P450 2C19 = Cytochrome P450 2C19 (Homo sapiens, UniProt P33261); experiment: Inhibition of CYP2C19 in human liver microsomes using S-mephenytoin as substrate measured after 30 mins in presence of NADPH by LC-MS/MS analysis; assay type: ADME
Cytochrome P450 2C19, sequence (P33261 whole entry): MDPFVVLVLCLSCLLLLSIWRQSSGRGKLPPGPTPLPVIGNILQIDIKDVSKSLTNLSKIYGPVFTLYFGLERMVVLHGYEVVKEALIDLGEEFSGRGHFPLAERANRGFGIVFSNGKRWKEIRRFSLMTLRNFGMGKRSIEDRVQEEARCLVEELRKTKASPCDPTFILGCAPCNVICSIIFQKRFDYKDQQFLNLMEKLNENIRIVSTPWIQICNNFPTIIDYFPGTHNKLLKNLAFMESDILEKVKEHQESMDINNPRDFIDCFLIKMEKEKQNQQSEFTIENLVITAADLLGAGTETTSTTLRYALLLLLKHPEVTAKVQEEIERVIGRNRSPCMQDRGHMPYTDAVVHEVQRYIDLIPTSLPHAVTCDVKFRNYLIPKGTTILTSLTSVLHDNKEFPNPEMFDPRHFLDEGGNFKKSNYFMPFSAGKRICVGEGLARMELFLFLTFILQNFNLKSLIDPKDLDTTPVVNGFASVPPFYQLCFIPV

Cytochrome P450 2C9 = Cytochrome P450 2C9 (Homo sapiens, UniProt P11712); experiment: Inhibition of CYP2C9 in human liver microsomes using tolbutamide as substrate measured after 15 mins in presence of NADPH by LC-MS/MS analysis; assay type: ADME
Cytochrome P450 2C9, sequence (P11712 whole entry): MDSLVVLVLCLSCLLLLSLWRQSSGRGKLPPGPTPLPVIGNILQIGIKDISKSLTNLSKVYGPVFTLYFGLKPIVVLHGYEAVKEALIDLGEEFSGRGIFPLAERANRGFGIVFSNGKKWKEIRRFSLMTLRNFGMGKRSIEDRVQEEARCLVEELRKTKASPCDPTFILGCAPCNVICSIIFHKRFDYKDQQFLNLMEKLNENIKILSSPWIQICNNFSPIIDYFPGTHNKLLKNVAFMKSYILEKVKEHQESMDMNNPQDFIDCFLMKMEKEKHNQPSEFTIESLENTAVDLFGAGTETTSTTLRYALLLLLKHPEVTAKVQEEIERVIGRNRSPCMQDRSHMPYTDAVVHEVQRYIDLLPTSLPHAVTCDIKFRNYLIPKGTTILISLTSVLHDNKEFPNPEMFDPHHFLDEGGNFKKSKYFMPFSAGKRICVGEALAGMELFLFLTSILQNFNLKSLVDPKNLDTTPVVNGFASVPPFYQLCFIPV

[4] = Protein binding in human plasma assessed as unbound fraction at 2 uM by rapid equilibrium dialysis method; assay type: ADME, cell-free
Method in brief: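 Unbound fraction in human plasma determined by rapid equilibrium dialysis at 2 µM compound.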

[5] = Toxicity in cynomolgus monkey assessed as histopathological changes measured up to 13 weeks; set-up: species or system Macaca fascicularis; conditions: in vivo, 2184 h; method in brief: as §1
[6] = Oral bioavailability in cynomolgus monkey at 5 mg/kg; assay type: ADME, organism-based, Macaca fascicularis; conditions: in vivo
[7] = Clearance in rat at 1 mg/kg, iv relative to hepatic blood flow; assay type: ADME, organism-based; conditions: in vivo
[8] = Toxicity in Sprague-Dawley rat assessed as change in ECG measured up to 13 weeks; conditions: in vivo, 2184 h; method in brief: as §1
Cytochrome P450 2D6 = Cytochrome P450 2D6 (Homo sapiens, UniProt P10635); experiment: Inhibition of CYP2D6 in human liver microsomes using dextromethorphan as substrate measured after 15 mins in presence of NADPH by LC-MS/MS analysis; assay type: ADME
Cytochrome P450 2D6, sequence (P10635 whole entry): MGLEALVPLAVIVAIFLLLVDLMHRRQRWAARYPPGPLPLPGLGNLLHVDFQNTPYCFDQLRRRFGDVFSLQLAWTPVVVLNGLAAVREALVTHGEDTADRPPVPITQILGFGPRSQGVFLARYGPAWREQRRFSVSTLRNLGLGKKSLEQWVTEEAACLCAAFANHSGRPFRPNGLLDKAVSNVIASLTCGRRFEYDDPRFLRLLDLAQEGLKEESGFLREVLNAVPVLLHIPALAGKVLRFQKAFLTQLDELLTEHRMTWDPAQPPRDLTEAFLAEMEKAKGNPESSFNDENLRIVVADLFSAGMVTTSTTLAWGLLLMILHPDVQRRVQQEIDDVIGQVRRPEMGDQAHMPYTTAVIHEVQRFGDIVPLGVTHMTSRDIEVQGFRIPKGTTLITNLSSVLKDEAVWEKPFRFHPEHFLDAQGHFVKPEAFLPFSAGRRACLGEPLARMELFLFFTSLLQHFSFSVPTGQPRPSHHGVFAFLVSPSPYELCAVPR

[9] = Toxicity in cynomolgus monkey assessed as effect on food consumption measured up to 13 weeks; set-up: species or system Macaca fascicularis; conditions: in vivo, 2184 h; method in brief: as §1
[10] = Half life in cynomolgus monkey at 1 mg/kg, iv; assay type: ADME, organism-based, Macaca fascicularis; conditions: in vivo
[11] = Genotoxicity in Sprague-Dawley rat assessed as clastogenic activity by micronucleus assay; assay type: toxicity
Method in brief: (§3)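 In vivo micronucleus test in Sprague-Dawley rats; bone marrow scored for micronuclei, clastogenic activity and disruption of the mitotic apparatus.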

Cytochrome P450 1A2 [12] = target: T1, Cytochrome P450 1A2; experiment: Inhibition of CYP1A2 in human liver microsomes using phenacetin as substrate measured after 15 mins in presence of NADPH by LC-MS/MS analysis; assay type: ADME
[13] = Toxicity in cynomolgus monkey assessed as effect on cardiovascular system administered as single dose; set-up: species or system Macaca fascicularis; conditions: in vivo
Method in brief: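 Single-dose cardiovascular safety study in cynomolgus monkeys.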

[14] = Genotoxicity in Sprague-Dawley rat assessed as disruption of mitotic apparatus in bone marrow by micronucleus assay; assay type: toxicity; method in brief: as §3
[15] = Toxicity in Sprague-Dawley rat assessed as effect on clinical pathology measured up to 13 weeks; conditions: in vivo, 2184 h; method in brief: as §1
[16] = Toxicity in Sprague-Dawley rat assessed as effect on food consumption measured up to 13 weeks; conditions: in vivo, 2184 h; method in brief: as §1
[17] = In vivo inhibition of BTK-dependent B cell activation in TI-2 antigen/ NP-Ficoll-induced DBA1 mouse immunized model assessed as reduction in anti-NP IgM antibody titer administered orally twice daily for 10 days measured post last dose by ELISA; assay type: functional, organism-based; conditions: DBA1, po, 240 h, dose mg/kg 1-50, time 10 day
[18] = Protein binding in rat plasma assessed as unbound fraction; assay type: ADME, cell-free
[19] = target: Voltage-gated inwardly rectifying potassium channel KCNH2 (Homo sapiens, UniProt Q12809); experiment: Inhibition of human ERG by automated patch-clamp assay
Voltage-gated inwardly rectifying potassium channel KCNH2, sequence (Q12809 whole entry): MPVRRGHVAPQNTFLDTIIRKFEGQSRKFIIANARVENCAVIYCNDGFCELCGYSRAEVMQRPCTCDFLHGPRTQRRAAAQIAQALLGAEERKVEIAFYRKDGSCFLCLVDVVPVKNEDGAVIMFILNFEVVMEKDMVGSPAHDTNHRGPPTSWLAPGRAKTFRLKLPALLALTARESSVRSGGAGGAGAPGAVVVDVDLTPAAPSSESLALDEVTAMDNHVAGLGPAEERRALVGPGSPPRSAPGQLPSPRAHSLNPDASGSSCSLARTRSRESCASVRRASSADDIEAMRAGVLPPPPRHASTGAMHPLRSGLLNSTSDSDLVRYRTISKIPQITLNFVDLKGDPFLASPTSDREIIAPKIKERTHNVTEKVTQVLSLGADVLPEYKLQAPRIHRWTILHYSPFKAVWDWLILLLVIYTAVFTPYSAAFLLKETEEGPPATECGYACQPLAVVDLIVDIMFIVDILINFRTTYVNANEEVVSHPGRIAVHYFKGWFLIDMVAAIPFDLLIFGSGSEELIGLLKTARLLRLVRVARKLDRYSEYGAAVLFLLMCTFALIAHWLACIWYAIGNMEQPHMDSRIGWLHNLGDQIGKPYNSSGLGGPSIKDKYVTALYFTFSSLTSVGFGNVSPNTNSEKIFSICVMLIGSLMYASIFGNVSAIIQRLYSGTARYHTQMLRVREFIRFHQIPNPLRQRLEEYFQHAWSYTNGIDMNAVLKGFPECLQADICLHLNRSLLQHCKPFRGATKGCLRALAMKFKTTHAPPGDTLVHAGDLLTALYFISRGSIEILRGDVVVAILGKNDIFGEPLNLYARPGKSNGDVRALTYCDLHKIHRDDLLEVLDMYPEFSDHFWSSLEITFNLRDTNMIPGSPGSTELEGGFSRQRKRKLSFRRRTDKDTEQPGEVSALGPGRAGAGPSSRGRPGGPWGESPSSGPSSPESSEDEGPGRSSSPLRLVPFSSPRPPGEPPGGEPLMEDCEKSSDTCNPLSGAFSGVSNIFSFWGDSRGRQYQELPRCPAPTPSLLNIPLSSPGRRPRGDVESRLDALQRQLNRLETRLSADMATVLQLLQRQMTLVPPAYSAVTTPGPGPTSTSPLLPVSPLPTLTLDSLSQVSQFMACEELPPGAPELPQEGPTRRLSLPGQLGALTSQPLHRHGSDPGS

[20] = Drug metabolism in human liver microsomes assessed as oxidation at pyrazole moiety; assay type: ADME, Microsome
Cytochrome P450 3A4 [21] = target: T2, Cytochrome P450 3A4 (Homo sapiens, UniProt P08684); experiment: Inhibition of CYP3A4 in human liver microsomes using midazolam as substrate measured after 15 mins in presence of NADPH by LC-MS/MS analysis; assay type: ADME
T2 sequence (P08684 whole entry): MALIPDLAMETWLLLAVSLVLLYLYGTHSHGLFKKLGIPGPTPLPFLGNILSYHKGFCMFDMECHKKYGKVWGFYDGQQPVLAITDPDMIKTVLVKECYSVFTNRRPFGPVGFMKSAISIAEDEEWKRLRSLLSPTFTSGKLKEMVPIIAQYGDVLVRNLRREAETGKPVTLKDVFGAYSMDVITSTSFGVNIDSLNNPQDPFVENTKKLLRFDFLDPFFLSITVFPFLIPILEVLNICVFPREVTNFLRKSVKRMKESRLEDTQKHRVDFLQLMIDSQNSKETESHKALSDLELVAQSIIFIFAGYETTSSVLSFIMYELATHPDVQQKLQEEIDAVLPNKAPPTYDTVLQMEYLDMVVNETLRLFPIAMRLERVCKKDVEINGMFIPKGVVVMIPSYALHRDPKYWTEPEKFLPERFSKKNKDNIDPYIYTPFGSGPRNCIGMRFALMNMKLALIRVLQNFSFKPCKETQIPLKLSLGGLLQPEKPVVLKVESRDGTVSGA

[22] = Oral bioavailability in dog at 5 mg/kg; assay type: ADME, organism-based, Canis lupus familiaris; conditions: in vivo
[23] = Stability in Beagle dog plasma assessed as parent compound remaining after 6 hrs; assay type: ADME, cell-free, Canis lupus familiaris; conditions: read-out: Stabilty
Method in brief: (§4)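 Compound incubated in plasma for 6 hours, then percentage of parent compound remaining determined.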

[24] = Drug metabolism in human liver microsomes assessed as N-demethylation; assay type: ADME, Microsome
[25] = Toxicity in Sprague-Dawley rat assessed as effect on organ weight measured up to 13 weeks; conditions: in vivo, 2184 h; method in brief: as §1
[26] = Kinetic solubility of compound at pH 1.5 by shake flask method; assay type: physicochemical; conditions: buffer, read-out: Kinetic_solubility
[27] = Half life in dog at 1 mg/kg, iv; assay type: ADME, organism-based, Canis lupus familiaris; conditions: in vivo
[28] = Toxicity in cynomolgus monkey assessed as effect on clinical sign measured up to 13 weeks; set-up: species or system Macaca fascicularis; conditions: in vivo, 2184 h; method in brief: as §1
[29] = Toxicity in Sprague-Dawley rat assessed as effect on gross pathology measured up to 13 weeks; conditions: in vivo, 2184 h; method in brief: as §1
[30] = Stability in mouse plasma assessed as parent compound remaining after 6 hrs; assay type: ADME, cell-free; conditions: read-out: Stabilty; method in brief: as §4
[31] = Toxicity in Sprague-Dawley rat measured up to 13 weeks; conditions: in vivo; method in brief: as §1
[32] = Toxicity in cynomolgus monkey assessed as change in body weight measured up to 13 weeks; set-up: species or system Macaca fascicularis; conditions: in vivo, 2184 h; method in brief: as §1
Cytochrome P450 3A4 [33] = target: T2, Cytochrome P450 3A4; experiment: Induction of CYP3A4 in human hepatocytes up to 50 uM; assay type: ADME, cell-based, Hepatocyte; method in brief: as §2
[34] = Lipophilicity, log D of compound by UV-HPLC method; assay type: physicochemical
[35] = Clearance in cynomolgus monkey at 1 mg/kg, iv; assay type: ADME, organism-based, Macaca fascicularis; conditions: in vivo
[36] = Toxicity in Sprague-Dawley rat assessed as effect on CNS administered as single dose; conditions: in vivo
Method in brief: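 Single-dose CNS and respiratory safety studies in rats.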

[37] = Aqueous solubility of compound in simulated intestinal fluid at pH 7 by HPLC method; assay type: physicochemical
[38] = Toxicity in cynomolgus monkey assessed as effect on clinical pathology measured up to 13 weeks; set-up: species or system Macaca fascicularis; conditions: in vivo, 2184 h; method in brief: as §1
[39] = Stability in cynomolgus monkey plasma assessed as parent compound remaining after 6 hrs; assay type: ADME, cell-free, Macaca fascicularis; conditions: read-out: Stabilty; method in brief: as §4

AUC [1]: 2350 ng·h/mL
Activity (Cytochrome P450 1A2 [3]): Not Active
IC50 (Cytochrome P450 2C19): > 25 µM
IC50 (Cytochrome P450 2C9): > 25 µM
fraction unbound at 2 µM [4]: 0.059
bioavailability [6]: 32%
CL [7]: 6%
IC50 (Cytochrome P450 2D6): > 25 µM
half-life [10]: 0.9 h
IC50 (Cytochrome P450 1A2 [12]): > 25 µM
fraction unbound [18]: 0.0128
Drug metabolism [20]: Metabolite_Detected
IC50 (Cytochrome P450 3A4 [21]): > 25 µM
bioavailability [22]: 26%
remaining at 6 h [23]: > 95%
Drug metabolism [24]: Metabolite_Detected
solubility kinetic [26]: > 50 µg/mL
half-life [27]: 2.1 h
remaining at 6 h [30]: > 95%
Activity (Cytochrome P450 3A4 [33]): Not Active
logD [34]: 2.32
clearance [35]: 11 mL/min/kg
solubility [37]: 1 µg/mL (≈ 2.3 µM)
remaining at 6 h [39]: > 95%
Structure (SMILES): Cc1cc(-c2ccnc(Nc3cnn(C)c3)n2)ccc1CNC(=O)N1CC(OC(C)C)C1
Activity [2]: Non-Toxic
Activity [5]: Non-Toxic
Activity [8]: Non-Toxic
Activity [9]: Non-Toxic
Activity [11]: Non-Toxic
Activity [13]: Non-Toxic
Activity [14]: Non-Toxic
Activity [15]: Non-Toxic
Activity [16]: Non-Toxic
ED50 [17]: 4.4 mg/kg
IC50 [19]: > 50 µM
Activity [25]: Non-Toxic
Activity [28]: Non-Toxic
Activity [29]: Non-Toxic
NOAEL at 2184 h [31]: 50 mg/kg/day
Activity [32]: Non-Toxic
Activity [36]: Non-Toxic
Activity [38]: Non-Toxic
